According to ChEMBL document CHEMBL1125448, “(Aminoalkoxy)chromones. Selective sigma receptor ligands” (J Med Chem, 1992):

Each molecule was assayed against T1, D(2) dopamine receptor (Rattus norvegicus, UniProt P61169) (assay: Affinity towards dopamine receptor D2 site was determined by competition studies using [3H]sulpiride in rat striatum.).
Type: tissue-based
Method in brief: (§1)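 Competition binding values reported as mean ± SEM of triplicate determinations, with some entries from N = 3, 4, 6 or 7 determinations.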

T1 sequence (P61169 whole entry): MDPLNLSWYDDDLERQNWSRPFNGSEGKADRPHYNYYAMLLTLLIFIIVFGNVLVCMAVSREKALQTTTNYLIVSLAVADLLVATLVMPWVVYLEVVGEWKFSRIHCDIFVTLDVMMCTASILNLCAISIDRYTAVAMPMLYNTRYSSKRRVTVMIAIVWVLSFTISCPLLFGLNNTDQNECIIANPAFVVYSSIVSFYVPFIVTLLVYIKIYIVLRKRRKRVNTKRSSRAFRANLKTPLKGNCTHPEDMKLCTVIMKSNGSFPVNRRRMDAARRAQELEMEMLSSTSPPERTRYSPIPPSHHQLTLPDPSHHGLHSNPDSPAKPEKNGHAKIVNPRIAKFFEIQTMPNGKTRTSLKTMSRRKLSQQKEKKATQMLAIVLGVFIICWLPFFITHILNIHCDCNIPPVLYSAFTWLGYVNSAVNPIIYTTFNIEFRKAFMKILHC

Going from `O=c1cc(-c2cccc(Cl)c2)oc2ccc(OCCCCCCN3CCC(O)CC3)cc12` to `O=c1cc(-c2cccc(F)c2)oc2ccc(OCCCCCCN3CCC(O)CC3)cc12`, the Ki rises from 6.4 µM to 11 µM (1.7-fold). The first binds more tightly here.

Compared with `O=c1cc(-c2ccccc2)oc2ccc(OCCCCCCN3CCC(n4c(O)nc5ccccc54)CC3)cc12`, `O=c1cc(-c2ccccc2)oc2ccc(OCCCCCCN3CCN(c4ccccn4)CC3)cc12` is 14-fold higher in Ki: 0.22 µM for the first, 3 µM for the second.

`COc1ccc(-c2cc(=O)c3cc(OCCCCCCN4CCC(O)CC4)ccc3o2)cc1` and `COc1ccc(-c2cc(=O)c3cc(OCCCCCN4CCC(O)CC4)ccc3o2)cc1` are within 1.5-fold of each other in Ki: 3.7 µM for the first, 4.2 µM for the second.

First: NCCCCCCOc1ccc2oc(-c3ccccc3)cc(=O)c2c1
Second: CN(CCO)CCCCCCOc1ccc2oc(-c3ccccc3)cc(=O)c2c1
The Ki of the first is 1.8-fold higher: 8.2 µM for the first, 4.5 µM for the second. The second binds more tightly here.

`Cc1c(-c2ccccc2)oc2ccc(OCCC/C=C/CN3CCC(O)CC3)cc2c1=O` and `Cc1c(-c2ccccc2)oc2ccc(OCCCCCCN3CCC(O)CC3)cc2c1=O` are the same in Ki: 2.7 µM for the first, 2.7 µM for the second.

Going from `CN(CCCCCCOc1ccc2oc(-c3ccccc3)cc(=O)c2c1)Cc1ccccc1` to `CCN(CC)CCCCCCOc1ccc2oc(-c3ccccc3)cc(=O)c2c1`, the Ki rises from 1.8 µM to 3.6 µM (2-fold). The first binds more tightly here.

Compared with `O=c1cc(C2CCCC2)oc2ccc(OCCCCCCN3CCC(O)CC3)cc12`, `O=c1cc(C2CCCCC2)oc2ccc(OCCCCCN3CCC(O)CC3)cc12` is 1.8-fold lower in Ki: 21 µM for the first, 12 µM for the second.

`O=c1cc(-c2ccccc2)oc2cccc(OCCCCCN3CCC(O)CC3)c12` and `O=c1cc(-c2ccccc2)oc2cccc(OCCCCCCN3CCC(O)CC3)c12` are within 1.5-fold of each other in Ki: 5.1 µM for the first, 6.1 µM for the second.

Going from `COc1cccc(-c2cc(=O)c3cc(OCCCCCCN4CCC(O)CC4)ccc3o2)c1` to `COc1cccc(-c2cc(=O)c3cc(OCCCCCN4CCC(O)CC4)ccc3o2)c1`, the Ki falls from 9.5 µM to 6.2 µM (1.5-fold). The second binds more tightly here.

First: O=c1cc(-c2ccc(Cl)cc2)oc2ccc(OCCCCCCN3CCC(O)CC3)cc12
Second: O=c1cc(-c2ccc(F)cc2)oc2ccc(OCCCCCCN3CCC(O)CC3)cc12
The Ki of the first is 2.9-fold higher: 11 µM for the first, 3.8 µM for the second. The second binds more tightly here.

Compared with `CCOC(=O)C1CCCN(CCCCCCOc2ccc3oc(-c4ccccc4)cc(=O)c3c2)C1` (stereo not given), `CCOC(=O)C1CCN(CCCCCCOc2ccc3oc(-c4ccccc4)cc(=O)c3c2)CC1` is 4-fold higher in Ki: 0.7 µM for the first, 2.8 µM for the second.

Going from `O=C1NCN(c2ccccc2)C12CCN(CCCCCCOc1ccc3oc(-c4ccccc4)cc(=O)c3c1)CC2` to `O=c1cc(-c2ccccc2)oc2ccc(OCCCCCCN3CCC(O)(c4ccc(Cl)cc4)CC3)cc12`, the Ki rises from 0.18 µM to 0.99 µM (5.5-fold).

Compared with `O=c1cc(-c2ccncc2)oc2ccc(OCCCCCCN3CCC(O)CC3)cc12`, `O=c1cc(-c2cccnc2)oc2ccc(OCCCCCCN3CCC(O)CC3)cc12` is 1.8-fold lower in Ki: 6.9 µM for the first, 3.8 µM for the second.

`O=c1cc(-c2ccccc2Cl)oc2ccc(OCCCCCCN3CCC(O)CC3)cc12` and `O=c1cc(-c2cccs2)oc2ccc(OCCCCCCN3CCC(O)CC3)cc12` are within 1.5-fold of each other in Ki: 4.1 µM for the first, 4 µM for the second.

`O=c1cc(-c2ccccc2)oc2ccc(OCCCCCCN3CC=C(c4ccc(Cl)cc4)CC3)cc12` and `O=c1cc(-c2ccccc2)oc2ccc(OCCCCCCN3CCN(c4ccc(Cl)cc4)CC3)cc12` are the same in Ki: 1.3 µM for the first, 1.3 µM for the second.

Compared with `CN(C)CCCOc1ccc2oc(-c3ccccc3)cc(=O)c2c1`, `O=c1cc(-c2ccccc2)oc2ccc(OCCCCCCN3CCOCC3)cc12` is 5-fold higher in Ki: 3.6 µM for the first, 18 µM for the second.

`O=c1cc(-c2ccccc2)oc2cccc(OCCCCN3CCC(O)CC3)c12` and `O=c1cc(-c2ccccc2)oc2cccc(OCCCN3CCC(O)CC3)c12` are within 1.5-fold of each other in Ki: 9.5 µM for the first, 8.4 µM for the second.

First: O=c1cc(C2CCC2)oc2ccc(OCCCCCCN3CCC(O)CC3)cc12
Second: O=c1cc(-c2ccccc2)oc2ccc(OCCCCCCN3CCCCCC3)cc12
The Ki of the first is 6.1-fold higher: 14 µM for the first, 2.3 µM for the second. The second binds more tightly here.

`O=c1cc(-c2ccccc2)oc2ccc(OCCCCCCN3CCN(CCO)CC3)cc12` gave a Ki of 8.3 µM.

What follows are molecules tested against T1, D(2) dopamine receptor (assay: Affinity towards dopamine D2 site was determined by competition studies using [3H]sulpiride in rat striatum.).
Type: tissue-based
Method in brief: as §1

`O=c1cc(-c2ccccc2)oc2ccc(OCCCCCCN3CCCCC3)cc12` gave a Ki of 4.5 µM.

These molecules were tested against T1, D(2) dopamine receptor (assay: Affinity towards dopamine receptor D2 was determined by competition studies using [3H]sulpiride in rat striatum.).
Type: tissue-based
Method in brief: as §1

Compared with `O=c1cc(-c2cccs2)oc2ccc(OCCCCCCN3CCCCC3)cc12`, `O=c1cc(-c2cccnc2)oc2ccc(OCCCCCCN3CCCCC3)cc12` is 1.6-fold higher in Ki: 1.4 µM for the first, 2.3 µM for the second.

Going from `CN(C)CCCCCOc1ccc2oc(-c3ccccc3)cc(=O)c2c1` to `CN(C)CCCCOc1ccc2oc(-c3ccccc3)cc(=O)c2c1`, the Ki falls from 8.2 µM to 4.2 µM (2-fold). The second binds more tightly here.

First: O=c1cc(-c2ccccc2)oc2ccc(OCCCCCCN3CCNCC3c3ncccn3)cc12 (stereo not given)
Second: O=c1cc(-c2ccccc2)oc2ccc(OCCCCCCN3CCCC3)cc12
The Ki of the first is 1.8-fold lower: 1.3 µM for the first, 2.3 µM for the second.

`CN(C)CCCCCCCCCOc1ccc2oc(-c3ccccc3)cc(=O)c2c1` and `CN(C)CCCCCCCCCCOc1ccc2oc(-c3ccccc3)cc(=O)c2c1` are within 1.5-fold of each other in Ki: 2.2 µM for the first, 2.7 µM for the second.

Compared with `O=c1cc(-c2ccccc2)oc2cccc(OCCCCCCCN3CCC(O)CC3)c12`, `O=c1cc(-c2ccccc2)oc2c(OCCCCCCN3CCC(O)CC3)cccc12` is 2.6-fold lower in Ki: 2.4 µM for the first, 0.94 µM for the second. The second binds more tightly here.

First: CN(C)CCOc1ccc2oc(-c3ccccc3)cc(=O)c2c1
Second: CN(C)CCOc1ccc2c(=O)cc(-c3ccccc3)oc2c1
The Ki of the first is 2.9-fold lower: 4.5 µM for the first, 13 µM for the second. The first binds more tightly here.

`O=c1cc(-c2ccccc2)oc2cc(OCCCCCCCCN3CCC(O)CC3)ccc12` and `O=c1cc(-c2ccccc2)oc2cc(OCCCCCCCN3CCC(O)CC3)ccc12` are within 1.5-fold of each other in Ki: 2.8 µM for the first, 4 µM for the second.

First: O=c1cc(-c2ccccc2)oc2cc(OCCCCN3CCC(O)CC3)ccc12
Second: O=c1cc(-c2ccccc2)oc2cc(OCCCCCN3CCC(O)CC3)ccc12
The Ki of the first is 5.9-fold lower: 1 µM for the first, 5.9 µM for the second.

Compared with `CC(C)Cc1cc(=O)c2cc(OCCCCCN3CCC(O)CC3)ccc2o1`, `O=c1cc(-c2ccccc2)oc2ccc(OCCCCCN3CCC(O)CC3)cc12` is 2.5-fold lower in Ki: 13 µM for the first, 5.1 µM for the second. The second binds more tightly here.

First: O=c1cc(C2CCCC2)oc2ccc(OCCCCCCN3CCCCC3)cc12
Second: O=c1cc(C2CCCCC2)oc2ccc(OCCCCCCN3CCCCC3)cc12
The Ki of the first is 2.4-fold lower: 3.2 µM for the first, 7.7 µM for the second. The first binds more tightly here.

Compared with `CN(C)CCCCCCCOc1ccc2oc(-c3ccccc3)cc(=O)c2c1`, `CN(C)CCCCCCCCOc1ccc2oc(-c3ccccc3)cc(=O)c2c1` is 4.3-fold lower in Ki: 12 µM for the first, 2.8 µM for the second.

Going from `CC1CCN(CCCCCCOc2ccc3oc(-c4ccccc4)cc(=O)c3c2)CC1` to `O=c1cc(-c2ccccc2)oc2ccc(OCCCCCCN3CCC(O)CC3)cc12`, the Ki rises from 0.57 µM to 3.7 µM (6.5-fold). The first binds more tightly here.

`O=c1cc(-c2ccccc2)oc2ccc(OCCCCCCN3CCCC(O)C3)cc12` (stereo not given) and `O=c1cc(-c2ccccc2)oc2ccc(OCCCCCCCN3CCC(O)CC3)cc12` are within 1.5-fold of each other in Ki: 5.5 µM for the first, 6.5 µM for the second.

Going from `Cc1c(C2CCCCC2)oc2ccc(OCCCCCCN3CCC(O)CC3)cc2c1=O` to `O=c1cc(C2CCCCC2)oc2ccc(OCCCCCCN3CCOCC3)cc12`, the Ki rises from 4.7 µM to 14 µM (3-fold).

`O=c1cc(-c2ccccc2)oc2cc(OCCCCCCN3CCC(O)CC3)ccc12` and `O=c1cc(-c2ccccc2)oc2ccc(OCCCCCCCCN3CCC(O)CC3)cc12` are within 1.5-fold of each other in Ki: 6 µM for the first, 8.9 µM for the second.

Compared with `O=c1cc(-c2ccccc2)oc2ccc(OCCCCCCN3CCC(CCO)CC3)cc12`, `O=c1cc(-c2ccccc2)oc2ccc(OCCCCN3CCC(O)CC3)cc12` is 2.5-fold higher in Ki: 2.7 µM for the first, 6.8 µM for the second. The first binds more tightly here.

`O=c1cc(-c2ccccc2)oc2ccc(OCCCN3CCC(O)CC3)cc12` and `COc1c(-c2ccccc2)oc2ccc(OCCCCCCN3CCC(O)CC3)cc2c1=O` are within 1.5-fold of each other in Ki: 3.4 µM for the first, 2.6 µM for the second.

First: O=c1cc(C2CCC2)oc2ccc(OCCCCCCN3CCCCC3)cc12
Second: O=c1cc(-c2ccncc2)oc2ccc(OCCCCCCN3CCCCC3)cc12
The Ki of the first is 3.1-fold higher: 5.5 µM for the first, 1.8 µM for the second. The second binds more tightly here.

`O=c1cc(-c2ccccc2Cl)oc2ccc(OCCCCCCN3CCCCC3)cc12` gave a Ki of 2.2 µM.
